Data taken from publication PMC4122523 (Biomedical chromatography : BMC, 2013).
Values belong to the molecule of their own block, whether it stands above or below them.

What was measured:
[1] = system: neurotoxic and stimulant effects of METH; conditions: mouse; ref Kaushal et al., 2011, 2012; cited from earlier work
[2] = Intravenous pharmacokinetic study in rats; assay type: in vivo, male Sprague–Dawley rats; conditions: rat
Summary of the method: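 Male Sprague–Dawley rats (n = 6, 260–280 g), fasted overnight, given water after dosing and food from 4 h post-dose. Single 5 mg/kg i.v. dose via jugular-vein cannula. Blood (0.15 mL) drawn via cannula pre-dose and at 2–480 min and 12–42 h. Plasma separated at 10,000 g, 10 min, 4 °C, and stored at −20 °C. Chloroform extraction with aripiprazole internal standard, UPLC/MS/MS, then non-compartmental analysis.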

[3] = Stability of AZ66 in rat plasma at various storage conditions; assay type: in vitro ADME
Summary of the method: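 Rat plasma QC samples at 10, 400 and 3000 ng/mL, six replicates each. Conditions: three freeze–thaw cycles at −20 °C; −20 °C for 30 days; room temperature for 12 h; processed extracts held in the autosampler at 25 °C for 24 h. Analysed by chloroform liquid–liquid extraction and UPLC/MS/MS with aripiprazole internal standard. Compared against freshly prepared standards; bias = 100×(measured−actual)/actual.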

[4] = Stability of stock solutions; assay type: physicochemical; conditions: 12 h at room temperature and a week at −20 °C
Summary of the method: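 Stock solutions: analyte 1.0 mg/mL in water, aripiprazole internal standard 1 mg/mL in methanol. Held 12 h at room temperature, and tested daily over 1 week during storage at −20 °C. Compared against freshly prepared standards by UPLC/MS/MS.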

[5] = ref Seminerio et al., 2012b, cited from earlier work
[6] = system: both subtypes of sigma receptors; conditions: radioligand binding; ref Seminerio et al., 2012b; cited from earlier work
[7] = system: cocaine-induced convulsions; conditions: mice, toxic dose of cocaine; ref Seminerio et al., 2012b; cited from earlier work
[8] = system: METH-induced dopaminergic neurotoxicity and hyperthermia; conditions: Swiss Webster mice, intraperitoneal; ref Seminerio et al., 2012a; cited from earlier work
[9] = system: METH-induced memory impairment; conditions: mouse; ref Seminerio et al., 2012a; cited from earlier work
[10] = male, Sprague-Dawley, plasma, iv, 5 mg/kg
[11] = processed plasma samples, auto-sampler 24 h (25 °C), spiked 10 ng/mL
[12] = processed plasma samples, auto-sampler 24 h (25 °C), spiked 400 ng/mL
[13] = rat plasma, long-term 30 days (−20 °C), spiked 10 ng/mL
[14] = rat plasma, long-term 30 days (−20 °C), spiked 400 ng/mL
[15] = rat plasma, long-term 30 days (−20 °C), spiked 3000 ng/mL
[16] = rat plasma, short-term 12 h (25 °C), spiked 10 ng/mL
[17] = rat plasma, short-term 12 h (25 °C), spiked 400 ng/mL
[18] = rat plasma, short-term 12 h (25 °C), spiked 3000 ng/mL
[19] = rat plasma, three freeze–thaw cycles (−20 °C), spiked 400 ng/mL
[20] = rat plasma, three freeze–thaw cycles (−20 °C), spiked 3000 ng/mL

Compound: c1ccc(CCN2CCCCC2)cc1 [AC927]
- effect on neurotoxic effects of METH [1]: attenuated
- effect on stimulant effects of METH [1]: attenuated

- Cmax [2, 10]: 1200 ± 200 ng/mL
- MRT [2, 10]: 7.6 ± 0.7 h
- Vd [2, 10]: 30.1 ± 3.6 L/kg
- clearance [2, 10]: 43.3 mL/min/kg
- half-life [2, 10]: 7.9 ± 0.3 h
- CL (total clearance) ([2]; i.v. 5 mg/kg, n=6, mean ± SD): 43.3 ± 6.7 mL/min/kg
- Stability in reconstituted samples in the auto-sampler ([3]; 25 °C for 24 h): stable
- Bias [3, 11]: 1.7%
- Measured concentration [3, 11]: 10.1 ± 0.2 ng/mL
- Bias [3, 12]: 0.8%
- Measured concentration [3, 12]: 403.2 ± 18.6 ng/mL
- Measured concentration ([3]; processed plasma samples, auto-sampler 24 h (25 °C), spiked 3000 ng/mL): 3222 ± 79.4 ng/mL
- Bias [3, 13]: 0.3%
- Measured concentration [3, 13]: 10.2 ± 0.4 ng/mL
- Bias [3, 14]: −0.4%
- Measured concentration [3, 14]: 402.4 ± 7.1 ng/mL
- Bias [3, 15]: −0.6%
- Measured concentration [3, 15]: 3028 ± 55.0 ng/mL
- Bias [3, 16]: 1.3%
- Measured concentration [3, 16]: 10.2 ± 0.2 ng/mL
- Bias [3, 17]: −0.5%
- Measured concentration [3, 17]: 401.4 ± 3.5 ng/mL
- Bias [3, 18]: 1.0%
- Measured concentration [3, 18]: 3015 ± 30.6 ng/mL
- Measured concentration ([3]; rat plasma, three freeze–thaw cycles (−20 °C), spiked 10 ng/mL): 10.2 ± 0.7 ng/mL
- Bias [3, 19]: −0.6%
- Measured concentration [3, 19]: 396.1 ± 12.7 ng/mL
- Bias [3, 20]: 0.2%
- Measured concentration [3, 20]: 2990 ± 42.9 ng/mL
- Short-term stability in rat plasma ([3]; room temperature for 12 h (25 °C)): stable
- Freeze–thaw stability in rat plasma ([3]; three freeze–thaw cycles, 10, 400 and 3000 ng/mL): stable
- Long-term stability in rat plasma ([3]; −20 °C for 30 days): stable
- Stability of stock solutions [4]: stable
Compound: CC(CCCn1c(=O)sc2cc(F)ccc21)N1CCN(C2CCCCC2)CC1 (stereo not shown) [AZ66, 3-[4-(4-cyclohexylpiperazin-1-yl)pentyl]-6-fluorobenzo[d] thiazole-2(3H)-one]
- in vitro half-life compared with CM156 ([5]; in vitro): appreciably longer half-life
- affinity for both subtypes of sigma receptors [6]: high nanomolar affinity
- selectivity over a wide battery of CNS targets [6]: highly selective
- attenuation of cocaine-induced convulsions [7]: significantly attenuate convulsions
- effect on METH-induced dopaminergic neurotoxicity [8]: attenuate
- effect on METH-induced hyperthermia [8]: attenuate
- effect on memory impairment caused by repeated intake of METH [9]: attenuated the memory impairment

Compound: S=c1sc2ccccc2n1CCCCN1CCN(C2CCCCC2)CC1 [CM156, 3-[4-(4-cyclohexylpiperazin-1-yl)butyl]benzo[d]thiazole-2(3H)-thione]
- in vitro half-life ([5]; rat liver microsomes): 4.62 min
- effect on neurotoxic effects of METH [1]: attenuated
- effect on stimulant effects of METH [1]: attenuated

- Stability of stock solutions [4]: stable
Compound: O=C1CCc2ccc(OCCCCN3CCN(c4cccc(Cl)c4Cl)CC3)cc2N1 [IS, aripiprazole, reference compound]
